Screening results from PubChem.
This is a sample that favours compounds with a hit; in the whole collection about 2.4% have one here.
bCat nuc transl = beta-catenin nuclear translocation modulation; AID 1665; HeLa beta-catenin nuclear translocation, immunofluorescence imaging; nuclear translocation activity, % at 5 µM; 190,000 compounds, 0.3% hits;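 active = nuclear translocation activity above 50% at 5 µM, with a well cell count of 50 or more; inconclusive = wells under 50 cells across six images, flagged as toxic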;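 also: per-cell ratio of nuclear to cytoplasmic median beta-catenin stain intensity; plate controls were DMSO negative control for no effect and GSK-3 inhibitor IX positive control for full effect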
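System: HeLa cells, endogenous beta-catenin; compound dosing: 5 µM primary single dose, 0.1% DMSO, 0.02–20 µM confirmation series; incubation: 24 h compound exposure at 37°C, 5% CO2; signal: beta-catenin immunofluorescence imaging with DAPI; evaluation: % activation, nuclear-to-cytoplasmic median beta-catenin signal ratio per cell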
ROMK primary = modulators of human ROMK potassium channel; P48048; Tet-inducible ROMK, thallium flux fluorescence; actives lie on both sides; B-score at 10 µM; 130,000 compounds, 2% hits; AID 1918;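 active = signal ratio slope over the read window, or its plate-corrected B-score, at least 3 SD from the plate mean, either direction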;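 also: B-score of the F/F0 ratio slope over 7 to 12 s after thallium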
Target sequence (P48048 whole entry, looked up): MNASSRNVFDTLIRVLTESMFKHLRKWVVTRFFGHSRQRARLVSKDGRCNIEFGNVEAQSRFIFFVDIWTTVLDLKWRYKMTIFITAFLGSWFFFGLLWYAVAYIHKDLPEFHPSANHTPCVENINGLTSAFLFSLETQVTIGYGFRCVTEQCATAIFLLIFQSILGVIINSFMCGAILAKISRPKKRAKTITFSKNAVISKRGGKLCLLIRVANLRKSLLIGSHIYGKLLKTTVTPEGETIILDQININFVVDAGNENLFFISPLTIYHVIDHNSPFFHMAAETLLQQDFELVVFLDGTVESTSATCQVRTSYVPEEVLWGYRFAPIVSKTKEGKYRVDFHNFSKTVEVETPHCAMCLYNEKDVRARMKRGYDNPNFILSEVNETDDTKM
Insulin prom inh = TRM-6 insulin promoter activity inhibition | TRM-6 cells, insulin promoter-eGFP reporter, imaging; reporter expression induced with tamoxifen | inhibition, % at 2 µM | 130,000 compounds, 0.9% hits | AID 1273;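 active = inhibition above the mean plus 3 SD, with well images judged a real hit on visual review, cut at about 60% in these data, passing the limit was not always enough; inconclusive = inhibition over the cutoff but images rejected on review; inactive = inhibition not above the cutoff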
HSV augment = HSV replication enhancement. maximum fold increase. HSV replication augmentation in cells, fold increase. 220,000 compounds, 0.005% hits; in the data active = maximum fold increase above about 1.5; inconclusive = no clear call, values can overlap the other calls; tested in PC3 cells
MT stabilizer = microtubule stabilization, imaging screen; HeLa tubulin immunostaining HCS, 24 h; share of cells brighter than vehicle mean+2SD; % tubulin-high responders, % at 10 µM; 200,000 compounds, 0.83% hits; AID 2205;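 active = plate Z-score above 3 for both tubulin-high and condensed-nucleus cell shares, with cell loss under 80%, at 10 µM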;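 also: anti alpha tubulin signal scored within the nucleus-defined area of each cell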
ROMK retest = human ROMK channel modulation, retest confirmation | shares compounds with ROMK primary | ROMK thallium flux, fluorescence ratio; hits give low values | normalized thallium flux (F/F0 slope) at 10 µM | 3,000 compounds, 54% hits | AID 1917;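 active = Flux at 10 µM at least 3 SD below or above vehicle control mean in one or both replicates; inconclusive = no clear call, values can overlap the other calls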
* hit, by the source's call; i = inactive; u = inconclusive; x = no result given.

SMILES	bCat nuc transl	ROMK primary	Insulin prom inh	HSV augment	MT stabilizer	ROMK retest
Nc1ccc2c(c1)Oc1ccccc1C=C2	4	-3.2*	-124	i	3	0.07
Cc1ccc2cc(CCNC(=O)CC(C)C)c(=O)[nH]c2c1	-3	x	x	i	4	x
CCc1ccc(NC(=O)c2c(C(=O)Nc3ccccc3)sc3nc(C)cc(=O)n23)cc1	-1	0.085	x	i	3	x
Cc1ccsc1/C=C(\C#N)C(=O)NCCCN1CCOCC1	-3	-0.32	x	i	2	x
COCC1CCCN(Cc2nc(Cc3ccccc3)no2)C1 (stereo unspecified)	-1	0.57*	x	i	5	0.078
O=[N+]([O-])c1cccc(-c2noc(-c3ccco3)n2)c1	0	x	x	i	x	x
O=C1C2C(C(=O)N1c1ccccc1)N1CCCN1C2c1ccccc1 (stereo unspecified)	-1	-0.61	x	i	0	x
COc1ccc(-c2c[n+]3c4n2CCCCC4=C(c2ccc(Br)cc2)C3)cc1	-3	-4.6*	x	x	7	0.052*
COc1ccc(C(=O)Nc2nnc(-c3ccccc3)o2)cc1OC	-4	0.33	x	i	3	x
CCOC(=O)c1c(/N=C/C2=C(O)CC(C)(C)CC2=O)sc(C(C)=O)c1C	-1	-0.68	x	i	6	x
O=C1Nc2ccc([N+](=O)[O-])cc2C1(O)N1CCCCCC1 (stereo unspecified)	x	x	2	i	3	x
Clc1ccc(-c2ccc(/C=N/Nc3cc(N4CCOCC4)nc(N4CCOCC4)n3)o2)cc1	3	-4*	-11	i	1	0.058*
C=CCn1c(N)c(C(=O)NCC2CCCO2)c2nc3ccccc3nc21 (stereo unspecified)	2	x	x	i	3	0.066*
O=S(=O)(Nc1nc2c(s1)CCCC2)c1ccc(F)cc1	-2	-1.2	51	i	2	x
CC(=O)N1CCN(c2ccc(S(=O)(=O)NCCN(C(C)C)C(C)C)cc2[N+](=O)[O-])CC1	1	0.24	-69	i	2	x
CCn1nnc2cc(C(=O)O)ccc21	-1	x	x	i	x	x
CC(C)c1ccc(NC(=O)c2sccc2-n2cccc2)cc1	-2	0.4	27	i	3	x
O=C(O)c1ccc(N2CCOCC2)c(N2C(=O)C3C4C=CC(C4)C3C2=O)c1 (stereo unspecified)	1	-0.025	40	i	3	0.075
O=C(COc1ccccc1)c1cn(CC(=O)N2CCCC2)c2ccccc12	-1	-0.025	x	i	7	x
Cc1c(NC(=O)CSc2ccccc2F)c(=O)n(-c2ccccc2)n1C	-3	-2.2*	x	i	4	0.081
c1ccc(Oc2nnc(-c3cccs3)c3ccccc23)cc1	2	0.39	23	i	5	x
COc1cccc(C(C(=O)NC(C)(C)C)N(CC(C)C)C(=O)CCC(=O)Nc2cc(C)on2)c1OC (stereo unspecified)	-1	-1.1	x	i	2	x
O=[N+]([O-])c1cc(S(=O)(=O)N2CCCCCC2)ccc1F	-1	x	x	i	9	0.054*
CC1CC(N(C(=O)C2CC2)c2ccccc2)c2ccccc2N1C(=O)C1CC1 (stereo unspecified)	-7	-3.4*	12	i	2	0.058*
COc1ccc(CCNC(=O)CC2SC(=NCCC(C)C)NC2=O)cc1OC (stereo unspecified)	0	x	-6	i	4	x
SMILES	bCat nuc transl	ROMK primary	Insulin prom inh	HSV augment	MT stabilizer	ROMK retest
O=C(CN1CCN(c2ccc(O)cc2)CC1)Nc1cc([N+](=O)[O-])ccc1Cl	-1	x	x	i	5	x
CCOCc1nnc(NC(=O)c2c(OC)cccc2OC)s1	x	3.3*	32	i	2	u
Cc1cc(/C=N\NC(=O)COc2cccc3cccnc23)c(C)n1-c1ccccc1	2	0.032	-17	i	2	x
O=C(NCc1ccccn1)C(C(=O)c1cccc([N+](=O)[O-])c1)n1cc(Cl)ccc1=O (stereo unspecified)	1	0.56	-93	i	2	x
O=c1nc(Nc2ccc(Br)cc2)sc2ccc([N+](=O)[O-])cc12	0	x	x	i	x	x
Cc1sc(N/N=C/c2cccs2)nc1-c1ccccc1	0	-0.1	24	i	4	x
CC(C(=O)NC(=O)NC1CCCCC1)N1CCN(C(c2ccccc2)c2ccccc2)CC1 (stereo unspecified)	-2	-3.3*	3	x	2	0.057*
CC(=O)c1c(C)c2c(n1CCN(C)C)CCCC2	x	3.5*	14	i	2	0.078
CCOC(=O)c1c(NC(=O)c2ccccc2Br)sc2c1CCc1ccccc1-2	x	0.063	41	i	2	x
